Test results as given in paper PMC8822587 (ACS infectious diseases, 2021).
Where two headings read alike, the source gives them in different places. Non-standard residues stand in square brackets, D forms with d. Residues, ends and D or L forms follow the SMILES beside them. ξ: configuration not given here. Aoe = N[C@@H](CCCCCC(=O)[C@@H]1CO1)C(=O)O; Aoe(9ξ) = N[C@@H](CCCCCC(=O)C1CO1)C(=O)O; Pip = O=C(O)[C@@H]1CCCCN1

Columns and labels:
P. falciparum 3D7 = conditions: read-out: P. falciparum 3D7 EC50; literature values; cited from earlier work
[1] = tested on: HepG2 hepatocarcinoma cells; assay: MTS human cell cytotoxicity assay; assay type: cell-based; conditions: for EC50: read-out: HepG2 EC50
[2] = tested on: asynchronous P. falciparum Dd2 parasites; assay: Rate of killing assay with compound wash-off; assay type: cell-based, Plasmodium falciparum; conditions: 10 × EC50, exposure 24 or 48 h, then wash-off
[3] = tested on: acetyl-histone H4 in 3D7 parasite culture; assay: Immunoblot of histone H4 hyperacetylation; assay type: cell-based, Plasmodium falciparum; conditions: 3D7 trophozoites, 5× EC50, 4 h, versus DMSO
recombinant PfHDAC1 = target: T1, recombinant PfHDAC1 (Plasmodium falciparum, UniProt Q7K6A1); assay: biochemical
T1 sequence (Q7K6A1 1-449): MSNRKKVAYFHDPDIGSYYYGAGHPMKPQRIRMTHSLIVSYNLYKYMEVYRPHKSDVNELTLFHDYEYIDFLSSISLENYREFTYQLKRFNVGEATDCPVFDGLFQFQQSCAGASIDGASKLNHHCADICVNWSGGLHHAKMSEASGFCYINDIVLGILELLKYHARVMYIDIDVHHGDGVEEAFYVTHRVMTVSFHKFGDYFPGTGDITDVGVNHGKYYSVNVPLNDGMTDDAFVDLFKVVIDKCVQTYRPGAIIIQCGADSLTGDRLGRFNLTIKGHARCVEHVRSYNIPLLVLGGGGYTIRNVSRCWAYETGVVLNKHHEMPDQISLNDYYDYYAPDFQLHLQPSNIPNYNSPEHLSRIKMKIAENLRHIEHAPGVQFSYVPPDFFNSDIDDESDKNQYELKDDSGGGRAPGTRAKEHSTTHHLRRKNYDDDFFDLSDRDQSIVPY

P. falciparum strain Dd2 = assay: SYBR Green I fluorescence antiplasmodial assay, Dd2; assay type: cell-based, Plasmodium falciparum
[4] = tested on: synchronous Dd2 parasites; assay: Stage specific inhibition assay; assay type: cell-based, Plasmodium falciparum; conditions: 5 × EC50, synchronous Dd2
How it was run: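 Stage development assessed by Giemsa smears at every condition and time point, plus flow cytometry. Flow samples fixed in 4% paraformaldehyde for 30 min at 37°C, washed 3x in PBS, held at 4°C, then resuspended in 0.25% Triton X-100 and shaken at 500 RPM for 10 min. Parasites gated against an uninfected RBC control; treated-culture histograms overlaid on vehicle-treated culture.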

[5] = tested on: histone H4 acetylation in Plasmodium culture; assay: Immunofluorescence assay with anti-acetyl histone H4; assay type: cell-based, Plasmodium falciparum; conditions: synchronous cultures, 5x EC50
[6] = 48 h treatment, MTS, mean of triplicate ± SE/SEM
[7] = read-out: PfHDAC1 IC50, recombinant enzyme, 2 h at 37°C, mean of duplicate ± SEM

For `C[C@@H]1NC(=O)[C@H]2CCCN2C(=O)[C@H](CCCCCC(=O)[C@@H]2CO2)NC(=O)[C@@H](C)NC1=O` [HC toxin], the EC50 (P. falciparum 3D7) is given as 29 ± 2 nM.

In the case of WF 27082F [Compound 4], the EC50 [1, 6] is reported as 150 ± 40 nM.

In the case of FR235222 [Compound 3], the EC50 [1, 6] is reported as 260 ± 60 nM and the killing profile [2] is reported as “plasmodistatic”.

For `C[C@@H]1NC(=O)[C@H](CCCCCC(=O)[C@@H]2CO2)NC(=O)[C@H]2CCCN2C(=O)[C@H](Cc2ccccc2)NC1=O` [Compound 2, 1-alaninechlamydocin] (cyclo(AF[dP][Aoe])), the “histone H4 acetylation (Western blot)” value [3] was “hyperacetylation” and the EC50 [1, 6] was 38 ± 6 nM.

Work on `CC(C)C[C@@H]1NC(=O)[C@@H](Cc2ccccc2)NC(=O)[C@H](CCCCCC(=O)C2CO2)NC(=O)[C@@H]2CCCCN2C1=O` (some centres unmarked) [Compound 11, WF-3161] (cyclo(L[Pip][Aoe(9ξ)][dF])) yielded an EC50 [1, 6] of 22000 ± 900 nM and an IC50 (recombinant PfHDAC1; [7]) of 2 ± 2 nM.

For NA 1309 [Compound 7], the EC50 [1, 6] was > 25000 nM and the IC50 (recombinant PfHDAC1; [7]) was 6300 ± 800 nM.

In the case of Deoxy-WF 20782B [Compound 5], the “fold increase in EC50 compared with epoxide or alcohol R1 analogs” value (P. falciparum strain Dd2; ethyl analog versus analogs with epoxide or alcohol at R1) is reported as 2–6 fold and the EC50 [1, 6] is reported as 880 ± 50 nM.

In the case of `CC1(C)NC(=O)[C@H](CCCCCC(=O)[C@H]2CO2)NC(=O)[C@H]2CCCN2C(=O)[C@H](Cc2ccccc2)NC1=O` [Compound 1, chlamydocin], the EC50 (P. falciparum strain Dd2; Plasmodium falciparum, DD2, 72 h, read-out: Dd2 EC50) is reported as 31 ± 7 nM, the “Selectivity Index (SI)” value ([1]; HepG2 EC50 / average of Dd2 EC50 and 3D7 EC50) is reported as 17 and the EC50 ([1]; Homo sapiens, HepG2, 48 h) is reported as 530 ± 7 nM.

In the case of `O=C(CCCCCCC(=O)Nc1ccccc1)NO` [SAHA, suberanilohydroxamic acid], the “histone H4 acetylation (Western blot)” value [3] is reported as “hyperacetylation”, the “effect of treatment at 6 HPI” value [4] is reported as “resemble late trophozoite” and the “effect of treatment at 42 HPI” value [4] is reported as “partially inhibited at schizogony”. The “histone H4 acetylation (immunofluorescence)” value [5] was “noticeable increase in histone H4 acetylation” and the IC50 (recombinant PfHDAC1) was 92 ± 20 nM.
